Laboratory results reported in article PMC2933508 (Cancer research, 2010).
Where a SMILES comes first, the peptide text is derived from it. [ ]: non-standard residue; d: D form. The star is where a group is joined. NH(Colchicin-10-yl) = COc1cc2c(c(OC)c1OC)-c1ccc(N*)c(=O)cc1[C@@H](NC(C)=O)CC2; FITC = O=C1OC2(c3ccc(O)cc3Oc3cc(O)ccc32)c2ccc(NC(=S)*)cc21; hPhe = N[C@@H](CCc1ccccc1)C(=O)O; Cit = NC(=O)NCCC[C@H](N)C(=O)O; βAla = NCCC(=O)O

Tests used:
[1] = ICT2588 metabolism ex vivo in MCF7 xenograft homogenate; assay type: in vitro ADME; settings: human, other tissue homogenate, pH 7.6
In short: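 Supernatants were run at 100 mg tissue per ml with test compound at 20 μmol/L final. Aliquots taken over 120 min were acetonitrile-precipitated and analysed by LC-MS: reverse-phase, 22.5–50% acetonitrile/0.05% TFA gradient over 30 min, parent quantified at 360 nm. Three independent experiments.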

[2] = test system: HT1080 cells (MT1-MMP positive); assay: MTT chemosensitivity assay, HT1080 cells; assay type: cell-based, human; settings: in vitro, MTT IC50 ratio
In short: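 HT1080 and MCF7 cells were grown in RPMI 1640 with 10% FBS, 1 mmol/L pyruvate and 2 mmol/L glutamine, at low passage. MTT assay: exposure to test conjugate (2.4 nmol/L–5 μmol/L), free metabolite (0.1 nmol/L–5 μmol/L) or DMSO for 24 or 96 h. Survival was read 96 h post-treatment and IC50 taken from survival curves; mean ± SD of 3 independent experiments.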

HT1080 tumors [3] = assay: Antitumor activity, HT1080 xenograft, single agent; assay type: in vivo, mouse
In short: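 Female Balb/c nude mice (6–8 wk) carried s.c. HT1080 xenograft fragments (2–3 mm³) and were randomized at ~32 mm³. They got a single i.p. dose of test conjugate (37.5, 50, 62.5 or 75 mg kg⁻¹) or molar-equivalent free metabolite (7.5–15 mg kg⁻¹). Caliper volume ((a²×b)/2, normalized to day 0) and body weight were recorded daily for up to 64 days. Growth delay was the time to tumor-volume doubling relative to control. Mann-Whitney U test.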

MCF7 = assay: Intracellular fluorescence following treatment; assay type: cell-based, human; settings: in vitro
HT1080 tumors [4] = assay: Vascular shutdown and tumor necrosis in HT1080 tumors; assay type: in vivo, mouse; settings: 24 h after i.p. ICT2588 150 mg kg−1, HT1080 tumor-bearing mice, mean of 3 mice
In short: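 Mice bearing HT1080 tumours got i.p. test conjugate (150 mg kg⁻¹), free metabolite (10.2 mg kg⁻¹) or vehicle (10% DMSO/Arachis oil). Functional tumour vasculature and hemorrhagic necrosis were assessed 24 h later; mean of 3 mice ± standard error.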

[5] = Pharmacokinetics and tissue distribution in HT1080 tumor-bearing mice; assay type: in vivo, mouse; settings: ICT2552 10.2 mg kg−1 i.p., 4 h post-administration
In short: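 Mice bearing HT1080 tumours received i.p. test conjugate (150 mg kg⁻¹), free metabolite (10.2 mg kg⁻¹) or vehicle (10% DMSO/Arachis oil). Tumour, blood, liver, kidney, lung, heart and spleen were collected at set times. Plasma (5000 g, 10 min) was diluted 1:5 into methanol; tissues were snap-frozen and homogenized in ice-cold methanol. Supernatants went to LC-MS against agent-free plasma/tissue calibrators; 3 mice per time point.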

SMILES | half-life [1] [min] | chemosensitivity of HT1080 cells relative to MCF7 cells [2] | tumor growth delay (HT1080 tumors [3]; ICT2588 75 mg kg−1 single i.p. dose, p<0.01) [days] | loss in mouse bodyweight (maximum) (HT1080 tumors [3]; all doses of ICT2588 used (37.5-75 mg kg−1 i.p.), data not shown) [%] | cell entry / intracellular fluorescence following treatment (MCF7) | increase in hemorrhagic necrosis (HT1080 tumors [4]) [fold] | tumor growth delay (HT1080 tumors [3]; ICT2552 15 mg kg−1 single i.p. dose (equimolar to ICT2588 75 mg kg−1)) [days] | antitumor response compared with ICT2588 at equimolar doses (HT1080 tumors [3]; ICT2552 7.5, 10, 12.5 and 15 mg kg−1 i.p.) | concentration of ICT2552 in plasma [5] | concentration of ICT2552 in tumor versus liver tissue [5]
COc1cc2c(c(OC)c1OC)-c1ccc(NC(=O)[C@H](Cc3ccc(O)cc3)NC(=O)[C@H](CC(C)C)NC(=O)[C@H](Cc3ccc(O)cc3)NC(=O)[C@H](CCc3ccccc3)NC(=O)CNC(=O)[C@H](CCCNC(N)=O)NC(=O)[C@H](CO)NC(=O)[C@H](CCCNC(=N)N)NC(=O)CCNC(=S)Nc3ccc4c(c3)C(=O)OC43c4ccc(O)cc4Oc4cc(O)ccc43)c(=O)cc1[C@@H](NC(C)=O)CC2 [ICT2588] ({FITC-βAla}-RS[Cit]G[hPhe]YLY-{NH(Colchicin-10-yl)}; N-terminus and C-terminus assumed) | 33.1 | at least 10 fold | 4.4 | ≤ 6 | lack of observable intracellular fluorescence | 3 | – | – | – | –
COc1cc2c(c(OC)c1OC)-c1ccc(N)c(=O)cc1[C@@H](NC(C)=O)CC2 [ICT2552, azademethylcolchicine] | – | equally cytotoxic to HT1080 and MCF7 cells | – | – | – | – | 1.9 | significantly lower antitumor response | below the level of detection | not significantly different
